We go through 23 compounds from ChEMBL document CHEMBL1130231, “Betidamino acid scan of the GnRH antagonist acyline” (J Med Chem, 1997).

Structures are written as SMILES.

The assay deals with T1, Gonadotropin-releasing hormone receptor (Rattus norvegicus, UniProt P30969).
T1 sequence (P30969 whole entry): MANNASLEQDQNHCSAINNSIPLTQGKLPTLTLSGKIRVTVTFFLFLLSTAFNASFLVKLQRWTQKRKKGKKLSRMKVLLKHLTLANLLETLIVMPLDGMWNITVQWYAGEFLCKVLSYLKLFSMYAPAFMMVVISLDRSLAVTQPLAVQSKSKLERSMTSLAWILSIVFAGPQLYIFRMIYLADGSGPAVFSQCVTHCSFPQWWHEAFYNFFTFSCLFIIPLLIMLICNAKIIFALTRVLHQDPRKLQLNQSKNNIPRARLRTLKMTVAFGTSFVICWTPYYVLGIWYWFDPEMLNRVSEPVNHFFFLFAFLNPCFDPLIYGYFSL
Briefly: Inhibition of binding of radiolabeled histrelin to Gonadotropin-releasing hormone receptor (GnRHr) in rat pituitary gland membranes. The assay is classed as cell membranes, Membrane. The essentials: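 Rat anterior pituitary membranes (male and female glands equal numbers), homogenized in 0.32 M sucrose/aprotinin, 4000g pellet, diluted 15-fold in 10 mM Hepes, 0.2% BSA, pH 7.6. Filtration onto PEI-treated glass filters, scintillation counting. IC50 in nM, duplicate, n = 1.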
As usually defined, the IC50 is the concentration that gives 50% inhibition. Lower therefore signals higher potency. `CC(=O)Nc1ccc(C[C@H](NC(=O)[C@H](CO)NC(=O)[C@@H](Cc2cccnc2)NC(=O)[C@H](NC(=O)c2cnccn2)NC(=O)[C@@H](Cc2ccc3ccccc3c2)NC(C)=O)C(=O)N[C@H](Cc2ccc(NC(C)=O)cc2)C(=O)N[C@@H](CC(C)C)C(=O)N[C@@H](CCCCNC(C)C)C(=O)N2CCC[C@H]2C(=O)N[C@H](C)C(N)=O)cc1` (single isomer, unassigned) showed an IC50 of 1700 nM.
As to `CC(=O)Nc1ccc(C[C@H](NC(=O)[C@H](NC=O)NC(=O)[C@@H](Cc2cccnc2)NC(=O)[C@@H](Cc2ccc(Cl)cc2)NC(=O)[C@@H](Cc2ccc3ccccc3c2)NC(C)=O)C(=O)N[C@H](Cc2ccc(NC(C)=O)cc2)C(=O)N[C@@H](CC(C)C)C(=O)N[C@@H](CCCCNC(C)C)C(=O)N2CCC[C@H]2C(=O)N[C@H](C)C(N)=O)cc1`, the IC50 is 0.84 nM.
The same measure for `CC(=O)Nc1ccc(C[C@H](NC(=O)[C@H](CO)NC(=O)[C@H](NC(=O)c2ccncc2)NC(=O)[C@@H](Cc2ccc(Cl)cc2)NC(=O)[C@@H](Cc2ccc3ccccc3c2)NC(C)=O)C(=O)N[C@H](Cc2ccc(NC(C)=O)cc2)C(=O)N[C@@H](CC(C)C)C(=O)N[C@@H](CCCCNC(C)C)C(=O)N2CCC[C@H]2C(=O)N[C@H](C)C(N)=O)cc1` (single isomer, unassigned): 220 nM; for `CC(=O)Nc1ccc(C[C@H](NC(=O)[C@H](CO)NC(=O)[C@@H](Cc2cccnc2)NC(=O)[C@H](NC(=O)c2cn[nH]c2N)NC(=O)[C@@H](Cc2ccc3ccccc3c2)NC(C)=O)C(=O)N[C@H](Cc2ccc(NC(C)=O)cc2)C(=O)N[C@@H](CC(C)C)C(=O)N[C@@H](CCCCNC(C)C)C(=O)N2CCC[C@H]2C(=O)N[C@H](C)C(N)=O)cc1`: 2500 nM; for `CC(=O)Nc1ccc(C[C@H](NC(=O)[C@H](CO)NC(=O)[C@H](Cc2cccnc2)NC(=O)[C@@H](Cc2ccc(Cl)cc2)NC(=O)[C@@H](Cc2ccc3ccccc3c2)NC(C)=O)C(=O)N[C@H](Cc2ccc(NC(C)=O)cc2)C(=O)N[C@@H](CC(C)C)C(=O)N[C@@H](CCCCNC(C)C)C(=O)N2CCC[C@H]2C(=O)N[C@H](C)C(N)=O)cc1`: 0.23 nM.
Then `CC(=O)Nc1ccc(C[C@H](NC(=O)[C@H](CO)NC(=O)[C@@H](Cc2cccnc2)NC(=O)[C@@H](Cc2ccc(Cl)cc2)NC(=O)[C@@H](Cc2ccc3ccccc3c2)NC(C)=O)C(=O)N[C@H](Cc2ccc(NC(C)=O)cc2)C(=O)N[C@@H](CC(C)C)C(=O)N[C@H](C(=O)N2CCC[C@H]2C(=O)N[C@H](C)C(N)=O)N(C)C(=O)CCNC(C)C)cc1` (single isomer, unassigned), with 0.5 nM; and `CC(=O)Nc1ccc(C[C@@H](NC(=O)[C@H](NC(=O)c2ccc(O)cc2)NC(=O)[C@H](CO)NC(=O)[C@@H](Cc2cccnc2)NC(=O)[C@@H](Cc2ccc(Cl)cc2)NC(=O)[C@@H](Cc2ccc3ccccc3c2)NC(C)=O)C(=O)N[C@@H](CC(C)C)C(=O)N[C@@H](CCCCNC(C)C)C(=O)N2CCC[C@H]2C(=O)N[C@H](C)C(N)=O)cc1`, with 0.3 nM.
As for `CC(=O)Nc1ccc(C[C@H](NC(=O)[C@@H](NC(=O)[C@@H](Cc2cccnc2)NC(=O)[C@@H](Cc2ccc(Cl)cc2)NC(=O)[C@@H](Cc2ccc3ccccc3c2)NC(C)=O)N(C)C=O)C(=O)N[C@H](Cc2ccc(NC(C)=O)cc2)C(=O)N[C@@H](CC(C)C)C(=O)N[C@@H](CCCCNC(C)C)C(=O)N2CCC[C@H]2C(=O)N[C@H](C)C(N)=O)cc1` (single isomer, unassigned), the half-inhibitory concentration (IC50) was found to be 5.5 nM.
Take `CC(=O)Nc1ccc(C[C@H](NC(=O)[C@H](CO)NC(=O)[C@@H](Cc2cccnc2)NC(=O)[C@@H](Cc2ccc(Cl)cc2)NC(=O)[C@@H](Cc2ccc3ccccc3c2)NC(C)=O)C(=O)N[C@H](Cc2ccc(NC(C)=O)cc2)C(=O)N[C@@H](CC(C)C)C(=O)N[C@@H](CCCCNC(C)C)C(=O)N2CCC[C@H]2C(=O)N[C@H](N)C(N)=O)cc1`: the IC50 was found to be 0.48 nM. Against the preceding compound, the IC50 is about 11-fold lower.
The compound `CC(=O)Nc1ccc(C[C@H](NC(=O)[C@H](CO)NC(=O)[C@@H](Cc2cccnc2)NC(=O)[C@@H](Cc2ccc(Cl)cc2)NC(=O)[C@@H](Cc2ccc3ccccc3c2)NC(C)=O)C(=O)N[C@H](C(=O)N[C@@H](CC(C)C)C(=O)N[C@@H](CCCCNC(C)C)C(=O)N2CCC[C@H]2C(=O)N[C@H](C)C(N)=O)N(C)C(=O)c2ccc(NC(C)=O)cc2)cc1` (mixture of isomers) displayed an IC50 of 5.3 nM. This IC50 is about 11-fold higher than that of the compound before.
In turn, `CC(=O)Nc1ccc(C[C@H](NC(=O)[C@H](CO)NC(=O)[C@@H](Cc2cccnc2)NC(=O)[C@@H](NC(=O)c2cnccn2)NC(=O)[C@@H](Cc2ccc3ccccc3c2)NC(C)=O)C(=O)N[C@H](Cc2ccc(NC(C)=O)cc2)C(=O)N[C@@H](CC(C)C)C(=O)N[C@@H](CCCCNC(C)C)C(=O)N2CCC[C@H]2C(=O)N[C@H](C)C(N)=O)cc1` had an IC50 of 2000 nM.
Then `CC(=O)Nc1ccc(C[C@H](NC(=O)[C@H](CO)NC(=O)[C@@H](Cc2cccnc2)NC(=O)[C@@H](Cc2ccc(Cl)cc2)NC(=O)[C@@H](Cc2ccc3ccccc3c2)NC(C)=O)C(=O)N[C@@H](C(=O)N[C@@H](CC(C)C)C(=O)N[C@@H](CCCCNC(C)C)C(=O)N2CCC[C@H]2C(=O)N[C@H](C)C(N)=O)N(C)C(=O)c2ccc(NC(C)=O)cc2)cc1` (mixture of isomers), with 1.9 nM.
In turn, `CC(=O)Nc1ccc(C[C@H](NC(=O)[C@H](CO)NC(=O)[C@@H](Cc2cccnc2)NC(=O)[C@@H](Cc2ccc(Cl)cc2)NC(=O)[C@@H](Cc2ccc3ccccc3c2)NC(C)=O)C(=O)N[C@H](Cc2ccc(NC(C)=O)cc2)C(=O)N[C@@H](CC(C)C)C(=O)N[C@@H](CCCCNC(C)C)C(=O)N2CCC[C@H]2C(=O)N[C@H](C(N)=O)N(C)C=O)cc1` returned a concentration for half-maximal inhibition (IC50) of 0.67 nM.
Consider `CC(=O)Nc1ccc(C[C@@H](NC(=O)[C@H](NC(=O)[C@H](CO)NC(=O)[C@@H](Cc2cccnc2)NC(=O)[C@@H](Cc2ccc(Cl)cc2)NC(=O)[C@@H](Cc2ccc3ccccc3c2)NC(C)=O)N(C)C(=O)c2ccc(NC(C)=O)cc2)C(=O)N[C@@H](CC(C)C)C(=O)N[C@@H](CCCCNC(C)C)C(=O)N2CCC[C@H]2C(=O)N[C@H](C)C(N)=O)cc1`, for which the IC50 is 0.43 nM.
Compound `CN[C@@H](NC(=O)[C@@H]1CCCN1C(=O)[C@H](CCCCNC(C)C)NC(=O)[C@H](CC(C)C)NC(=O)[C@@H](Cc1ccc(NC(C)=O)cc1)NC(=O)[C@H](Cc1ccc(NC(C)=O)cc1)NC(=O)[C@H](CO)NC(=O)[C@@H](Cc1cccnc1)NC(=O)[C@@H](Cc1ccc(Cl)cc1)NC(=O)[C@@H](Cc1ccc2ccccc2c1)NC(C)=O)C(N)=O` gave a half-maximal inhibitory concentration (IC50) of 0.9 nM.
The same measure for `CC(=O)Nc1ccc(C[C@H](NC(=O)[C@H](CO)NC(=O)[C@@H](NC(=O)c2cccnc2)NC(=O)[C@@H](Cc2ccc(Cl)cc2)NC(=O)[C@@H](Cc2ccc3ccccc3c2)NC(C)=O)C(=O)N[C@H](Cc2ccc(NC(C)=O)cc2)C(=O)N[C@@H](CC(C)C)C(=O)N[C@@H](CCCCNC(C)C)C(=O)N2CCC[C@H]2C(=O)N[C@H](C)C(N)=O)cc1`: 0.63 nM; for `CC(=O)Nc1ccc(C[C@H](NC(=O)[C@H](CO)NC(=O)[C@@H](Cc2cccnc2)NC(=O)[C@@H](Cc2ccc(Cl)cc2)NC(=O)[C@@H](Cc2ccc3ccccc3c2)NC(C)=O)C(=O)N[C@H](Cc2ccc(NC(C)=O)cc2)C(=O)N[C@@H](CC(C)C)C(=O)NC(NC(=O)CNC(=N)N)C(=O)N2CCC[C@H]2C(=O)N[C@H](C)C(N)=O)cc1` (stereo partly drawn): 0.74 nM; for `CC(=O)Nc1ccc(C[C@H](NC(=O)[C@H](NC(=O)CO)NC(=O)[C@@H](Cc2cccnc2)NC(=O)[C@@H](Cc2ccc(Cl)cc2)NC(=O)[C@@H](Cc2ccc3ccccc3c2)NC(C)=O)C(=O)N[C@H](Cc2ccc(NC(C)=O)cc2)C(=O)N[C@@H](CC(C)C)C(=O)N[C@@H](CCCCNC(C)C)C(=O)N2CCC[C@H]2C(=O)N[C@H](C)C(N)=O)cc1` (single isomer, unassigned): 0.3 nM.
The compound `CC(=O)Nc1ccc(C[C@@H](NC(=O)[C@@H](NC(=O)c2ccc(NC(C)=O)cc2)NC(=O)[C@H](CO)NC(=O)[C@@H](Cc2cccnc2)NC(=O)[C@@H](Cc2ccc(Cl)cc2)NC(=O)[C@@H](Cc2ccc3ccccc3c2)NC(C)=O)C(=O)N[C@@H](CC(C)C)C(=O)N[C@@H](CCCCNC(C)C)C(=O)N2CCC[C@H]2C(=O)N[C@H](C)C(N)=O)cc1` came in with a concentration for half-maximal inhibition (IC50) of 0.51 nM.
Then `CC(=O)Nc1ccc(C[C@H](NC(=O)[C@H](CO)NC(=O)[C@@H](Cc2cccnc2)NC(=O)[C@@H](Cc2ccc(Cl)cc2)NC(=O)[C@@H](Cc2ccc3ccccc3c2)NC(C)=O)C(=O)N[C@H](Cc2ccc(NC(C)=O)cc2)C(=O)N[C@@H](CC(C)C)C(=O)N[C@@H](CCCCNC(C)C)C(=O)N2CCC[C@H]2C(=O)N[C@H](NC=O)C(N)=O)cc1` (single isomer, unassigned), with 0.59 nM; and `CC(=O)Nc1ccc(C[C@H](NC(=O)[C@@H](NC=O)NC(=O)[C@@H](Cc2cccnc2)NC(=O)[C@@H](Cc2ccc(Cl)cc2)NC(=O)[C@@H](Cc2ccc3ccccc3c2)NC(C)=O)C(=O)N[C@H](Cc2ccc(NC(C)=O)cc2)C(=O)N[C@@H](CC(C)C)C(=O)N[C@@H](CCCCNC(C)C)C(=O)N2CCC[C@H]2C(=O)N[C@H](C)C(N)=O)cc1` (single isomer, unassigned), with 0.63 nM; and `CC(=O)Nc1ccc(C[C@H](NC(=O)[C@H](CO)NC(=O)[C@@H](Cc2cccnc2)NC(=O)[C@@H](Cc2ccc(Cl)cc2)NC(=O)[C@H](NC(C)=O)NC(=O)c2ccc3ccccc3c2)C(=O)N[C@H](Cc2ccc(NC(C)=O)cc2)C(=O)N[C@@H](CC(C)C)C(=O)N[C@@H](CCCCNC(C)C)C(=O)N2CCC[C@H]2C(=O)N[C@H](C)C(N)=O)cc1`, with 0.88 nM.
The same measure for `CC(=O)Nc1ccc(C[C@H](NC(=O)[C@H](CO)NC(=O)[C@@H](Cc2cccnc2)NC(=O)[C@@H](Cc2ccc(Cl)cc2)NC(=O)[C@@H](Cc2ccc3ccccc3c2)NC(C)=O)C(=O)N[C@H](Cc2ccc(NC(C)=O)cc2)C(=O)N[C@@H](CC(C)C)C(=O)N[C@@H](C(=O)N2CCC[C@H]2C(=O)N[C@H](C)C(N)=O)N(C)C(=O)CCNC(C)C)cc1` (single isomer, unassigned): 2.4 nM.
